Yeast eIF2B: modulators of yeast eIF2B activity | hit rate 0.91% among 27,000 | inhibition, % at 25 µM (by protocol) | AID 688 | S. cerevisiae eIF2B-epsilon R284H, GCN4-lacZ luminescence;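 active = mutant luminescence inhibited past about 50% while wild type luminescence and mutant growth stay under set limits, limit read from the data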
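System: Yeast eIF2B-epsilon R284H mutant carrying GCN4–beta-galactosidase fusion | Read-out basis: Percent inhibition, luminescence and growth | Compound: 25 µM single dose | Times: 16 h at 30 °C exposure | Measured by: Luminescence and A595 | Buffer or medium: YPD medium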
Yeast growth tox: Inhibitors of S. cerevisiae growth, toxicity | S. cerevisiae wild-type growth, A595 turbidity, 16 h | AID 685 | growth inhibition, % at 25 µM (by protocol) | hit rate 0.3% among 30,000;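 active = mutant and wild-type yeast strains alike exhibit over 30% growth inhibition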;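 also: 0% = untreated cell controls and 100% = YPD media blanks without cells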
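System: S. cerevisiae wild-type or eIF2Bepsilon-R284H mutant strain; times: 16 h growth with compound, 30 °C; signal: absorbance at 595 nm (turbidity); measure: growth inhibition (%) versus cell controls and blanks; compound: 25 µM single dose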
Numbers without * were called inactive. In the library only some 1% were active in any assay of this set; here they are far more common.

Screening Cc1cc(=O)oc(C)c1C(=O)NCC(C)NC(=O)c1c(C)cc(=O)oc1C (stereo not given) returned Yeast eIF2B 21.7 and Yeast growth tox 14.4.
Cc1ccc(CSCC(=O)Nc2ccc3c(c2)OCO3)cc1 was read as Yeast growth tox 13.5.
For CCOCCCNC(=O)c1cn(C)c(=O)c2cc(OC)c(OC)cc12 the results were Yeast eIF2B 22.1 and Yeast growth tox 3.4.
COc1ccc(/C=N/n2c(C)nnc2C)c(OC)c1OC was read as Yeast eIF2B 28.3 and Yeast growth tox 2.9.
CC(Sc1ccc2ccccc2n1)C(=O)O (stereo not given) was read as Yeast growth tox 8.6.
Screening Cc1c(Cl)c(C(=O)NC2CCCC2)nn1C returned Yeast eIF2B -6.7 and Yeast growth tox 33.7.
Screening O=C(c1ccc2c(c1)OCO2)N(c1ccc(F)cc1)C1C=CS(=O)(=O)C1 (stereo not given) returned Yeast eIF2B 56.5* and Yeast growth tox -3.6.
For c1ccc(-c2cc(-c3nn4c(-c5ccco5)nnc4s3)c3ccccc3n2)cc1 the results were Yeast eIF2B 71.7* and Yeast growth tox -14.8.
`CCOC(=O)c1c(C)oc2c(CN3CCN(C)CC3)c(Br)c(OC)c(O)c12` gave Yeast eIF2B 27.9 and Yeast growth tox -6.6.
For CCC(=O)c1ccc(OCC(O)Cn2c(C)nc3ccccc32)cc1 (stereo not given) the results were Yeast eIF2B 17.8 and Yeast growth tox 1.8.
For CC(C)C(NC(=O)c1ccccc1)C(=O)NC1=NCCS1 (stereo not given) the results were Yeast eIF2B 52.3* and Yeast growth tox 14.0.
CCCC(=O)N1CCN(C2=NS(=O)(=O)c3ccccc32)CC1 was read as Yeast eIF2B 44.3 and Yeast growth tox 8.7.
Screening CCCCCOC(=O)Nc1nnc(CCC)s1 returned Yeast eIF2B 50.6* and Yeast growth tox 0.7.
`O=C(NC1CCCCC1)Sc1ccc(Cl)cc1` gave Yeast eIF2B 9.4 and Yeast growth tox 40.9*.
COc1cc(C2C(C#N)=C(N)OC3=C2C(=O)CCC3)ccc1OC(=O)N1CCOCC1 (stereo not given) was read as Yeast eIF2B 20.1 and Yeast growth tox 21.0.
For CC(C)NC(=O)C(=O)NC1CCCCCC1 the results were Yeast eIF2B 22.1 and Yeast growth tox 34.2.
For COC(=O)c1ccc(Oc2c(C)oc3c(CN4CCN(C)CC4)c(O)ccc3c2=O)cc1 the results were Yeast eIF2B 36.0 and Yeast growth tox -12.9.
For COC(=O)CSc1nc(-c2cccs2)ccc1C#N the results were Yeast eIF2B 26.1.
Screening c1ccc(NCn2cncn2)nc1 returned Yeast eIF2B 9.8 and Yeast growth tox 3.1.
For CCc1c(C)nc2cc(-c3ccc(OC)c(OC)c3)nn2c1N1CCCC1 the results were Yeast eIF2B 15.2 and Yeast growth tox 12.4.
COc1ccc(C(=O)COC(=O)CN2C(=O)NC(C)(C)C2=O)cc1OC was read as Yeast eIF2B 60.0* and Yeast growth tox -5.9.
`O=C(Nc1ccncc1)c1cc2ccccc2oc1=O` gave Yeast eIF2B 50.3* and Yeast growth tox 9.5.
For COC(=O)c1nn2c(C(F)(F)F)cc(-c3ccc(Br)o3)nc2c1Br the results were Yeast eIF2B 54.1* and Yeast growth tox -31.1.
Screening O=C(NCC1CCCO1)c1ccc2c(=O)n(CCc3ccccc3)c(=O)[nH]c2c1 (stereo not given) returned Yeast growth tox 7.0.
Screening CCOC(=O)C1CCN(c2cc(=O)n(-c3ccccc3Cl)c(=O)[nH]2)CC1 returned Yeast eIF2B 12.0 and Yeast growth tox 19.8.
COc1ccc(N(CC(=O)NC2CCCCCC2)S(=O)(=O)c2c(C)nn(C)c2C)cc1 was read as Yeast eIF2B 14.1 and Yeast growth tox -29.6.
For O=C(Nc1ccc(N2CCOCC2)c(Cl)c1)c1ccc(F)cc1 the results were Yeast eIF2B 13.8 and Yeast growth tox -4.3.
Screening COc1ccc(S(=O)(=O)NCCSC(C)(C)C)cc1 returned Yeast eIF2B 10.1 and Yeast growth tox 3.9.
CN(C)c1ccc(-c2noc(C3CCN(S(=O)(=O)c4cccc(C(=O)O)c4)CC3)n2)cc1 was read as Yeast eIF2B 8.9 and Yeast growth tox 24.8.
`Cc1ccc(CN(CC2CCCO2)C(=O)CN2C(=O)C(C(C)C)Oc3ccccc32)o1` (stereo not given) gave Yeast eIF2B 58.9* and Yeast growth tox 15.7.
Cc1nc(N2CCN(C(=O)c3ccco3)CC2)c2c3c(sc2n1)CCCC3 was read as Yeast eIF2B 52.6* and Yeast growth tox 7.9.
CN(C)CCn1c(=O)n(Cc2ccco2)c(=O)c2c3c(sc21)CCCCC3 was read as Yeast growth tox 23.7.
For Cc1ccc(N2CC(C(=O)NCCC(C)C)CC2=O)cc1 (stereo not given) the results were Yeast eIF2B -26.9 and Yeast growth tox -5.2.
CCOC(=O)C1=C(N)N2C(=O)C(C)SC2=C(C(=O)OCC)C1c1ccccc1 (stereo not given) was read as Yeast eIF2B 49.6 and Yeast growth tox -20.6.
